Results gathered from unrelated publications.
Compare with care: the assays were run in different laboratories.
Target: Phosphatidylinositol 4,5-bisphosphate 3-kinase catalytic subunit gamma isoform (PIK3CG, Homo sapiens, UniProt P48736)

Structure (SMILES)	test	conditions	measurement	value
C#Cc1n[nH]c2c(-c3cn([C@@H](C)c4ccccc4)c(=O)[nH]c3=O)cc(F)cc12	enzyme activity, inhibitor	0.1 µM	inhibition	7.4%
Cn1cc(-c2cccc(N3CCc4c(sc5c4CC(C)(C)C5)C3=O)c2CO)cc(Nc2ccncn2)c1=O	enzyme activity, inhibitor	1 µM	inhibition	-1%
Cc1nn(C)cc1-c1nc2c(N3CCN(Cc4ccc(Cl)cc4)CC3)c(Cl)cnc2[nH]1	binding, competition with immobilised ligand	1 µM	remaining binding	100%
Nc1ncc(-c2nc(N3CCOCC3)nc(N3CCOCC3)n2)c(C(F)F)n1	binding, competition with immobilised ligand	10 µM	remaining binding	0%
COc1ncccc1-c1cnn2ccc(N3CCN(C(=O)OC(C)C)CC3)nc12	binding, competition with immobilised ligand	1 µM	remaining binding	100%
N#CC1(c2ccccn2)CCN(Cc2cc(C(=O)O)c(=O)n3ccccc23)CC1	cell-free assay, competition with immobilised ligand	1 µM	remaining binding	91%
C#Cc1n[nH]c2c(-c3cn([C@@H](C)c4ccccn4)c(=O)[nH]c3=O)cc(F)cc12	enzyme activity, inhibitor	0.1 µM	inhibition	1.9%
Cn1cc(-c2cc(F)cc(N3CCn4c(cc5c4CCCC5)C3=O)c2CO)cc(Nc2ccc(N3CCN(C4COC4)CC3)cn2)c1=O	enzyme activity, inhibitor	0.1 µM	inhibition	5%
Cn1cncc1[C@](O)(COc1ccc(C#N)cc1-c1ccc(OC(F)(F)F)cc1)c1ccc(C#N)cc1	cell-free assay, competition with immobilised ligand	1 µM	remaining binding	100%
